Results reported in ChEMBL document CHEMBL1132972, “Pyrrolidine inhibitors of human cytosolic phospholipase A(2)” (J Med Chem, 2000).

How the values were obtained:
[1] = target: T1, Cytosolic phospholipase A2 (Homo sapiens, UniProt P47712); test: Inhibition of Human cPLA2 alpha using Enzyme assay(PC/DOG assay)
T1 sequence (P47712 whole entry): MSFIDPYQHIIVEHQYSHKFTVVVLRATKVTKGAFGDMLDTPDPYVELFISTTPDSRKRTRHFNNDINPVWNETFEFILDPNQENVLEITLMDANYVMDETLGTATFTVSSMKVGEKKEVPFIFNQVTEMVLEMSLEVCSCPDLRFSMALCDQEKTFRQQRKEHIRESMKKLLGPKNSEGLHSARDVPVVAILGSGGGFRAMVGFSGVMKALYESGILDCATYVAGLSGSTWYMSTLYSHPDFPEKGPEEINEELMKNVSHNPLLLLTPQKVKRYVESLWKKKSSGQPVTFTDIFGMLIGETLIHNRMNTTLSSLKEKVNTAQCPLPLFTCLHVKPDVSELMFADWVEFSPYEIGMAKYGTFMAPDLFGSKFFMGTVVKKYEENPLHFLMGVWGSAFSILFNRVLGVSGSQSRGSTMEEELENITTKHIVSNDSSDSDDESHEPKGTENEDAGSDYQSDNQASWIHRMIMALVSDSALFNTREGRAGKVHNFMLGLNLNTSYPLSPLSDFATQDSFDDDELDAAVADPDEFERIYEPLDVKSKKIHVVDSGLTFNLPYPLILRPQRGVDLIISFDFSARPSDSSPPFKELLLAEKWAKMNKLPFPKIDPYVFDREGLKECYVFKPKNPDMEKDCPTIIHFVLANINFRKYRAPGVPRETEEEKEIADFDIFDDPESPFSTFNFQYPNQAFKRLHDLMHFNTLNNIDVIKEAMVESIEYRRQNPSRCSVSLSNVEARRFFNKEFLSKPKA

THP-1 [2] = test: Inhibition of arachidonic acid production from THP-1 cells stimulated with A-23187 using cellular assay; assay type: functional, cell-based; conditions: Homo sapiens
Outline: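 DMSO-differentiated THP-1 cells (1.3% DMSO for 2 days in RPMI 1640/10% FCS), washed with PBS, held in Hanks' saline pH 7.6 plus 0.1% BSA. Preincubated with inhibitor 15 min at 37 °C, then stimulated with 3 µM calcium ionophore A23187 for 20 min at 37 °C. Arachidonic acid release measured; IC50, mean ± SD, n=3 independent determinations.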

THP-1 [3] = test: Effect of pyrrolidine derivatives on production of eicosanoids from THP-1 cells stimulated with A-23187 using cellular assay on PGE-2, LTC-4; assay type: functional, cell-based; conditions: Homo sapiens
Outline: (§1)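 THP-1 cells grown in RPMI 1640 with 10% FCS, differentiated with 1.3% DMSO for 2 days, PBS-washed, suspended in Hanks' saline pH 7.6 with 0.1% BSA. Inhibitor preincubation 15 min at 37 °C, then 3 µM A23187 for 20 min at 37 °C. Stopped on ice; supernatant LTC4 and PGE2 measured by radio immunoassay and enzyme immunoassay. IC50, mean ± SD of three independent determinations.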

THP-1 [4] = test: Effect on production of eicosanoids from THP-1 cells stimulated with A-23187 using cellular assay on PGE-2, LTC-4; assay type: functional, cell-based; conditions: Homo sapiens; outline: as §1
THP-1 [5] = test: Effect of pyrrolidine derivatives on production of eicosanoids from THP-1 cells stimulated with A-23187 using cellular assay on LTC-4; assay type: functional, cell-based; conditions: Homo sapiens; outline: as §1
THP-1 [6] = test: Effect on production of eicosanoids from THP-1 cells stimulated with A-23187 using cellular assay on PGE-2; assay type: functional, cell-based; conditions: Homo sapiens; outline: as §1

For O=C1NC(=O)/C(=C/c2ccc(C(=O)NC[C@@H]3C[C@@H](OCc4ccccc4-c4ccccc4)CN3C(=O)c3cccc(C(=O)c4ccccc4)c3)cc2)S1, the IC50 [1] was greater than 10 µM and the IC50 (THP-1 [2]) was 5.9 µM.
COc1ccc2c(c1)c(CC(=O)O)c(C)n2C(=O)c1ccc(Cl)cc1 [INDOMETHACIN] was tested, and the IC50 (THP-1 [3]) was greater than 10 µM, the IC50 (THP-1 [4]) was 0.0036 µM and the IC50 (THP-1 [2]) was greater than 10 µM.
For CC(C)CN(Cc1ccccc1-c1ccccc1)[C@@H]1C[C@@H](CNC(=O)/C=C/c2ccc(/C=C3\SC(=O)NC3=O)cc2)N(C(=O)c2ccccc2C(=O)c2ccc(F)cc2)C1, the IC50 (THP-1 [2]) was 0.052 µM.
Work on O=C1NC(=O)/C(=C/c2ccc(C(=O)NC[C@@H]3C[C@@H](OCc4ccccc4-c4ccccc4)CN3C(=O)c3ccccc3C(=O)c3ccc(F)cc3F)cc2)S1 yielded an IC50 [1] of 0.049 µM and an IC50 (THP-1 [2]) of 0.23 µM.
CC(C)CN(Cc1ccccc1-c1ccccc1)[C@@H]1C[C@@H](CNC(=O)c2ccc(/C=C3\SC(=O)NC3=O)cc2)N(C(=O)c2ccccc2C(=O)c2ccc(F)cc2F)C1 was tested, and the IC50 [1] was 0.0062 µM and the IC50 (THP-1 [2]) was 0.047 µM.
O=C1NC(=S)S/C1=C\c1ccc(C(=O)NC[C@@H]2C[C@@H](SCc3ccccc3-c3ccccc3)CN2C(=O)c2ccccc2C(=O)c2ccc(F)cc2)cc1 showed an IC50 [1] of 0.072 µM and an IC50 (THP-1 [2]) of 0.4 µM.
With O=C1NC(=O)/C(=C/c2ccc(C(=O)NC[C@@H]3C[C@@H](OCc4ccccc4-c4ccccc4)CN3C(=O)c3ccccc3C(=O)c3ccccc3)cc2)S1 the IC50 (THP-1 [5]) was 0.37 µM, the IC50 (THP-1 [6]) was 0.41 µM and the IC50 [1] was 0.165 µM. For the same compound, the IC50 (THP-1 [2]) was 0.67 µM.
CC(C)CN(Cc1ccccc1-c1ccccc1)[C@@H]1C[C@@H](CNC(=O)/C=C/c2ccc(/C=C3\SC(=O)NC3=O)cc2)N(C(=O)c2ccccc2C(=O)c2ccc(F)cc2F)C1 was tested, and the IC50 (THP-1 [3]) was 0.013 µM, the IC50 (THP-1 [4]) was 0.031 µM and the IC50 (THP-1 [2]) was 0.022 µM.
Work on O=C1NC(=O)/C(=C/c2ccc(C(=O)NC[C@@H]3C[C@@H](SCc4ccccc4-c4ccccc4)CN3C(=O)c3ccccc3C(=O)c3ccc(F)cc3)cc2)S1 yielded an IC50 (THP-1 [2]) of 0.25 µM.
For CC(C)Cc1cccc(-c2ccccc2C(C)C)c1O[C@@H]1C[C@@H](CNC(=O)c2ccc(/C=C3\SC(=O)NC3=O)cc2)N(C(=O)c2ccccc2C(=O)c2ccc(F)cc2)C1, the IC50 [1] was 0.0053 µM and the IC50 (THP-1 [2]) was 0.092 µM.
In the case of O=C1NC(=O)/C(=C/c2ccc(C(=O)NC[C@@H]3C[C@@H](Oc4ccccc4-c4ccccc4)CN3C(=O)c3ccccc3C(=O)c3ccc(F)cc3)cc2)S1, the IC50 (THP-1 [6]) is reported as 0.21 µM and the IC50 (THP-1 [2]) is reported as 0.31 µM.
Compound O=C1NC(=O)/C(=C/c2ccc(C(=O)NC[C@@H]3C[C@@H](OCc4ccccc4-c4ccccc4)CN3C(=O)c3ccccc3C(=O)c3ccc(F)cc3)cc2)S1 has an IC50 (THP-1 [3]) of 0.26 µM, an IC50 (THP-1 [4]) of 0.26 µM and an IC50 [1] of 0.078 µM. For the same compound, the IC50 (THP-1 [2]) was 0.32 µM.
With O=C1NC(=O)/C(=C/c2ccc(C(=O)NC[C@@H]3C[C@@H](OCc4ccccc4-c4ccccc4)CN3C(=O)c3ccc(C(=O)c4ccccc4)cc3)cc2)S1 the IC50 [1] was greater than 10 µM and the IC50 (THP-1 [2]) was 5.5 µM.
In the case of CC(C)Cc1cccc(Br)c1O[C@@H]1C[C@@H](CNC(=O)c2ccc(/C=C3\SC(=O)NC3=O)cc2)N(C(=O)c2ccccc2C(=O)c2ccc(F)cc2F)C1, the IC50 [1] is reported as 0.022 µM and the IC50 (THP-1 [2]) is reported as 0.22 µM.
O=C1NC(=S)S/C1=C\c1ccc(C(=O)NC[C@@H]2C[C@@H](Oc3ccccc3-c3ccccc3)CN2C(=O)c2ccccc2C(=O)c2ccc(F)cc2)cc1 was tested, and the IC50 [1] was 0.083 µM and the IC50 (THP-1 [2]) was 0.66 µM.
For CC(C)Cc1cccc(-c2ccccc2C(C)C)c1O[C@@H]1C[C@@H](CNC(=O)c2ccc(/C=C3\SC(=O)NC3=O)cc2)N(C(=O)c2ccccc2C(=O)c2ccc(F)cc2F)C1, the IC50 [1] was 0.0021 µM and the IC50 (THP-1 [2]) was 0.055 µM.
O=C1NC(=S)S/C1=C\c1ccc(C(=O)NC[C@@H]2C[C@@H](OCc3ccccc3-c3ccccc3)CN2C(=O)c2ccccc2C(=O)c2ccc(F)cc2)cc1 gave an IC50 [1] of 0.09 µM and an IC50 (THP-1 [2]) of 0.7 µM.
For CC(C)CN(Cc1ccccc1-c1ccccc1)[C@@H]1C[C@@H](CNC(=O)c2ccc(/C=C3\SC(=O)NC3=O)cc2)N(C(=O)c2ccccc2C(=O)c2ccc(F)cc2)C1, the IC50 [1] was 0.021 µM and the IC50 (THP-1 [2]) was 0.18 µM.
Compound CC(C)Cc1cccc(Br)c1O[C@@H]1C[C@@H](CNC(=O)c2ccc(/C=C3\SC(=O)NC3=O)cc2)N(C(=O)c2ccccc2C(=O)c2ccc(F)cc2)C1 has an IC50 [1] of 0.038 µM and an IC50 (THP-1 [2]) of 0.3 µM.
